# Results as given in ChEMBL document CHEMBL1149565, “Identification of a novel series of benzimidazoles as potent and selective antagonists of the human melanocortin-4 receptor” (Bioorg Med Chem Lett, 2007).
# The source made the active and inactive calls. The calls are words filed in the database; no cut-off is given here.
# Tests used:
# [1] = biological target: T1, Melanocortin receptor 4 (Homo sapiens, UniProt P32245); assay: Displacement of [125I]NDP-alphaMSH from human melanocortin 4 receptor expressed in CHOK1 cells; type: cell-based, CHO-K1
# Method in brief: (§1)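 Membranes from CHO-K1 cells stably expressing human MC1, MC3, MC4 or MC5 receptor, 1–10 µg protein/well, in 50 mM Tris-HCl pH 7.4 with 0.2% BSA, 5 mM MgCl2, 1 mM CaCl2, 0.1 mg/mL bacitracin. Incubated with increasing test compound and 0.1–0.3 nM [125I]NDP-α-MSH, 90–120 min at 37 °C depending on subtype. Filtration on PEI-presoaked GF/C filters, cold buffer washes, radioactivity counted; nonlinear regression; three independent measurements.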
# [2] = biological target: Melanocortin receptor 3 (Homo sapiens, UniProt P41968); assay: Displacement of [125I]NDP-alphaMSH from human melanocortin 3 receptor expressed in CHOK1 cells; type: cell-based, CHO-K1; method in brief: as §1
# [3] = biological target: T1, Melanocortin receptor 4; assay: Agonist activity at human melanocortin 4 receptor expressed in CHOK1 cells assessed as stimulation of cAMP production at 10 uM; type: functional, cell-based; settings: CHO-K1
# Method in brief: (§2)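 CHO-K1 cells stably expressing human MC4 receptor, suspended in RPMI 1640 with 0.5 mM IBMX and 0.2% protein cocktail, 7000 cells/well on anti-cAMP antibody-coated electrode plates. NDP-α-MSH concentration–response run with increasing test compound concentrations (agonist check at 10 µM alone), 40 min at 37 °C. Cells lysed, 2.5 nM ruthenium-labelled cAMP added, 90 min, then electrochemiluminescence read-out. Nonlinear regression; KB by Schild regression, logarithmic mean of three independent measurements.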
# [4] = biological target: Melanocortin receptor 5 (Homo sapiens, UniProt P33032); assay: Displacement of [125I]NDP-alphaMSH from human melanocortin 5 receptor expressed in CHOK1 cells; type: cell-based, CHO-K1; method in brief: as §1
# [5] = biological target: Melanocyte-stimulating hormone receptor (Homo sapiens, UniProt Q01726); assay: Displacement of [125I]NDP-alphaMSH from human melanocortin 1 receptor expressed in CHOK1 cells; type: cell-based, CHO-K1; method in brief: as §1
# [6] = biological target: T1, Melanocortin receptor 4; assay: Antagonist activity at human melanocortin 4 receptor expressed in CHOK1 cells assessed as inhibition of NDP-alpha-MSH-stimulated cAMP production; type: functional, cell-based; settings: CHO-K1; method in brief: as §2
# [7] = biological target: Melanocortin receptor (M3 and M4) (Homo sapiens) (UniProt P32245+P41968); assay: Selectivity for human MC4R over human MC3R; type: protein assay
# [8] = Half life in Sprague-Dawley rat at 4.5 umol/kg, iv; type: ADME, organism-based; settings: in vivo
# Method in brief: (§3)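 Fed male Sprague–Dawley rats, three per time point, given 4.5 µmol/kg intravenously via penile vein in 1 ml/kg 10% DMA/90% propanediol. Under deep isoflurane anaesthesia, blood taken from vena cava at 1, 15, 30, 60, 90 and 120 min, centrifuged 2000g, 15 min, 4 °C. Plasma and brain levels measured; brain/blood ratio from AUC.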
# [9] = Ratio of drug level in brain to blood in Sprague-Dawley rat at 4.5 umol/kg, iv; type: ADME, tissue-based; settings: read-out: Ratio AUC; method in brief: as §3
# Melanocortin receptor 3, sequence (P41968 whole entry): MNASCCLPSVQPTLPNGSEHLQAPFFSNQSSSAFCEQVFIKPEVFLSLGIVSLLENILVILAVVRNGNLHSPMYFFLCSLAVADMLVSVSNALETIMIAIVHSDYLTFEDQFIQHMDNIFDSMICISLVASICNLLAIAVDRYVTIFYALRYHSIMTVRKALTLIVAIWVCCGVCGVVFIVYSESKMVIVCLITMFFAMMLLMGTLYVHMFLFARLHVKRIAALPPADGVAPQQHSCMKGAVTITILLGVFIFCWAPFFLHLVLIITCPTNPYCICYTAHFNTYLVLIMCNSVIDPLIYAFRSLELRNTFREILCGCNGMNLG
# T1 sequence (P32245 whole entry): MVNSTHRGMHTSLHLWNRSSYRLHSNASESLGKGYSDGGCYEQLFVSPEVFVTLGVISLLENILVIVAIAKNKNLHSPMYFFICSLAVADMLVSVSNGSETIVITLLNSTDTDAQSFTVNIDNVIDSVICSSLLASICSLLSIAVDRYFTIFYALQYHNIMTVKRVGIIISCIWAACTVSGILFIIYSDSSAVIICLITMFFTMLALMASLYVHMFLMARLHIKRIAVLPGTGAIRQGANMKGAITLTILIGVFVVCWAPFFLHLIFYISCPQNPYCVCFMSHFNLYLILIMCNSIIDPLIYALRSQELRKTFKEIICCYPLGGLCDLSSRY
# Melanocortin receptor 5, sequence (P33032 whole entry): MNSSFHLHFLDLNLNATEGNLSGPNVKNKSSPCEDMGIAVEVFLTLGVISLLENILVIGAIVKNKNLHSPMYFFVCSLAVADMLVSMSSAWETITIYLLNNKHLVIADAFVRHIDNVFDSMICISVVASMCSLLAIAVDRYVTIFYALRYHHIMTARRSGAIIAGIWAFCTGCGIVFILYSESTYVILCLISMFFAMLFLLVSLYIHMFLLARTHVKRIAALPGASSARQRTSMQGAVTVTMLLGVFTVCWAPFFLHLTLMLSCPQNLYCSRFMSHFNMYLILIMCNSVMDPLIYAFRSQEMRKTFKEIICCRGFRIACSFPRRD
# Melanocyte-stimulating hormone receptor, sequence (Q01726 whole entry): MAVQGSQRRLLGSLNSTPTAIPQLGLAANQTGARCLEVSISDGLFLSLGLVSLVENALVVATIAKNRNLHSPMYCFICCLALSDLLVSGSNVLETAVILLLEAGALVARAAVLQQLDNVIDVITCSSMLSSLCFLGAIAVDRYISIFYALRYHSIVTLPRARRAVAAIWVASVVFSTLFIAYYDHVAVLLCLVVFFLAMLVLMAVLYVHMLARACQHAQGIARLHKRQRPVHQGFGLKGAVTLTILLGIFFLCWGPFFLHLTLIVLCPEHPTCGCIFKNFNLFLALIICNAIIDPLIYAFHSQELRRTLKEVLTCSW
smiles,measurement,setting,value
CC(=O)c1ccc(Nc2nc3ccc(C(=O)N(CCC(C)C)CCC(C)C)cc3n2CCCNC(=O)OC(C)(C)C)cc1,Ki,[1]; read-out: Ki,> 10000 nM
same,Ki,[1]; read-out: Log Ki (converted),85100 nM
CC(C)CCN(CCC(C)C)C(=O)c1ccc2nc(Nc3ccc(C(N)=O)cc3)n(CCCN3CCCCC3)c2c1,Ki,[1]; read-out: Ki,6.5 nM
CC(C)CCN(CCC(C)C)C(=O)c1ccc2nc(Nc3ccc(N4CCCCC4)cc3)n(CCCN3CCCCC3)c2c1,Ki,[1]; read-out: Ki,9.7 nM
COc1cc(Nc2nc3ccc(C(=O)N(CC(C)C)CC(C)C)cc3n2CCCN)cc(OC)c1OC,Ki,[1]; read-out: Ki,11000 nM
same,Ki,[1]; read-out: Log Ki (converted),11700 nM
CC(C)CCN(CCC(C)C)C(=O)c1ccc2nc(Nc3cccc4[nH]ccc34)n(CCCN3CCCCC3)c2c1,Ki,[1]; read-out: Ki,14 nM
COc1ccc(Cc2nc3ccc(C(=O)N(CCC(C)C)CCC(C)C)cc3n2CCCN2CCCCC2)cc1,Ki,[1]; read-out: Ki,28 nM
CC(=O)c1ccc(Cc2nc3ccc(C(=O)N(CCC(C)C)CCC(C)C)cc3n2CCCN2CCCCC2)cc1,Ki,[2],4500 nM
same,Ki,[1]; read-out: Ki,3.9 nM
same,Activity,[3],inactive
same,Ki,[4],5900 nM
same,Ki,[5],> 10000 nM
same,Kb,[6],14 nM
CCCCN(CCCC)C(=O)c1ccc2nc(Nc3cc(OC)c(OC)c(OC)c3)n(CCCN)c2c1,Ki,[1]; read-out: Ki,1000 nM
CC(C)CCN(CCC(C)C)C(=O)c1ccc2nc(Nc3ccc([N+](=O)[O-])cc3)n(CCCN3CCCCC3)c2c1,Ki,[1]; read-out: Ki,2.2 nM
CCC(=O)c1ccc(Nc2nc3ccc(C(=O)N(CCC(C)C)CCC(C)C)cc3n2CCCN2CCCCC2)cc1,Ki,[1]; read-out: Ki,2.7 nM
CC(=O)c1ccc(Nc2nc3ccc(C(=O)N(CCC(C)C)CCC(C)C)cc3n2C2CCN(C)CC2)cc1,Ki,[1]; read-out: Ki,50 nM
CC(=O)c1ccc(CNc2nc3ccc(C(=O)N(CCC(C)C)CCC(C)C)cc3n2CCCN2CCCCC2)cc1,Ki,[1]; read-out: Ki,5.8 nM
CC(C)CCN(CCC(C)C)C(=O)c1ccc2nc(Nc3ccc(Cl)cc3)n(CCCN3CCCCC3)c2c1,Ki,[1]; read-out: Ki,8.8 nM
CNC(=O)c1ccc(Nc2nc3ccc(C(=O)N(CCC(C)C)CCC(C)C)cc3n2CCCN2CCCCC2)cc1,Fold change,[7],40
same,Ki,[2],130 nM
same,Ki,[1]; read-out: Ki,3.3 nM
same,Activity,[3],inactive
same,Ki,[4],880 nM
same,Ki,[5],9300 nM
same,Kb,[6],3.2 nM
COc1ccc(C(=O)c2nc3ccc(C(=O)N(CCC(C)C)CCC(C)C)cc3n2CCCN2CCCCC2)cc1,Fold change,[7],40
same,Ki,[2],540 nM
same,Ki,[1]; read-out: Ki,0.96 nM
same,Activity,[3],inactive
same,Ki,[4],1600 nM
same,Ki,[5],7500 nM
same,Kb,[6],44 nM
CC(=O)c1ccc(Nc2nc3ccc(C(=O)N(CCC(C)C)CCC(C)C)cc3n2CCCN(C)C)cc1,Ki,[1]; read-out: Ki,12 nM
COc1cc(Nc2nc3ccc(C(=O)N(CCC(C)C)CCC(C)C)cc3n2CCCN)cc(OC)c1OC,Ki,[1]; read-out: Ki,420 nM
CC(C)CCN(CCC(C)C)C(=O)c1ccc2nc(Nc3cccnc3)n(CCCN3CCCCC3)c2c1,Ki,[1]; read-out: Ki,4.2 nM
CNCCCn1c(Nc2ccc(C(C)=O)cc2)nc2ccc(C(=O)N(CCC(C)C)CCC(C)C)cc21,Ki,[1]; read-out: Ki,51 nM
CC(=O)c1cccc(Nc2nc3ccc(C(=O)N(CCC(C)C)CCC(C)C)cc3n2CCCN2CCCCC2)c1,Ki,[1]; read-out: Ki,4.5 nM
CC(C)CCN(CCC(C)C)C(=O)c1ccc2nc(Nc3ccccc3)n(CCCN3CCCCC3)c2c1,Ki,[1]; read-out: Ki,7.3 nM
CCCN(CCC)C(=O)c1ccc2nc(Nc3cc(OC)c(OC)c(OC)c3)n(CCCN)c2c1,Ki,[1]; read-out: Ki,17000 nM
same,Ki,[1]; read-out: Log Ki (converted),17800 nM
CC(C)CCN(CCC(C)C)C(=O)c1ccc2nc(Nc3ccc(Oc4ccccc4)cc3)n(CCCN3CCCCC3)c2c1,Ki,[1]; read-out: Ki,2.1 nM
CC(=O)c1ccc(Nc2nc3ccc(C(=O)N(CCC(C)C)CCC(C)C)cc3n2CCCN2CCN(C)CC2)cc1,Ki,[1]; read-out: Ki,45 nM
CC(=O)c1ccccc1Nc1nc2ccc(C(=O)N(CCC(C)C)CCC(C)C)cc2n1CCCN1CCCCC1,Ki,[1]; read-out: Ki,110 nM
CC(C)CCN(CCC(C)C)C(=O)c1ccc2nc(Nc3ccc(Br)cc3)n(CCCN3CCCCC3)c2c1,Ki,[1]; read-out: Ki,7.5 nM
CC(=O)c1ccc(Nc2nc3ccc(C(=O)N(CCC(C)C)CCC(C)C)cc3n2CC(C)(C)CN(C)C)cc1,Ki,[1]; read-out: Ki,730 nM
COc1ccc(-c2nc3ccc(C(=O)N(CCC(C)C)CCC(C)C)cc3n2CCCN2CCCCC2)cc1,Ki,[1]; read-out: Ki,37 nM
CC(=O)Nc1ccc(Nc2nc3ccc(C(=O)N(CCC(C)C)CCC(C)C)cc3n2CCCN2CCCCC2)cc1,Ki,[1]; read-out: Ki,3.7 nM
CCN(CC)CCCn1c(Nc2ccc(C(C)=O)cc2)nc2ccc(C(=O)N(CCC(C)C)CCC(C)C)cc21,Ki,[1]; read-out: Ki,7.9 nM
COC(=O)c1ccc(Nc2nc3ccc(C(=O)N(CCC(C)C)CCC(C)C)cc3n2CCCN2CCCCC2)cc1,Ki,[1]; read-out: Ki,0.9 nM
CC(=O)c1ccc(Nc2nc3ccc(C(=O)N(CCC(C)C)CCC(C)C)cc3n2CCCN2CCOCC2)cc1,Ki,[1]; read-out: Ki,33 nM
CC(C)CCN(CCC(C)C)C(=O)c1ccc2nc(-c3c[nH]c4ccccc34)n(CCCN3CCCCC3)c2c1,Ki,[1]; read-out: Ki,7 nM
CC(=O)c1ccc(Nc2nc3ccc(C(=O)N(CCC(C)C)CCC(C)C)cc3n2CCN)cc1,Ki,[1]; read-out: Ki,220 nM
CC(=O)c1ccc(Nc2nc3ccc(C(=O)N(CCC(C)C)CCC(C)C)cc3n2CCCN)cc1,Ki,[1]; read-out: Ki,60 nM
COc1ccc(Nc2nc3ccc(C(=O)N(CCC(C)C)CCC(C)C)cc3n2CCCN2CCCCC2)cc1,Ki,[1]; read-out: Ki,5 nM
CC(C)CCN(CCC(C)C)C(=O)c1ccc2nc(Nc3ccsc3)n(CCCN3CCCCC3)c2c1,Ki,[1]; read-out: Ki,33 nM
CC(=O)c1ccc(Nc2nc3ccc(C(=O)N(CCC(C)C)CCC(C)C)cc3n2CCCO)cc1,Ki,[1]; read-out: Ki,2300 nM
CC(C)CCN(CCC(C)C)C(=O)c1ccc2nc(Nc3ccc(-c4ccccc4)cc3)n(CCCN3CCCCC3)c2c1,Ki,[1]; read-out: Ki,5.2 nM
COC(=O)c1ccc(-c2nc3ccc(C(=O)N(CCC(C)C)CCC(C)C)cc3n2CCCN2CCCCC2)cc1,Ki,[1]; read-out: Ki,45 nM
CCCCCN(CCCCC)C(=O)c1ccc2nc(Nc3cc(OC)c(OC)c(OC)c3)n(CCCN)c2c1,Ki,[1]; read-out: Ki,640 nM
CC(C)CCN(CCC(C)C)C(=O)c1ccc2nc(Nc3ccc(C(=O)c4ccccc4)cc3)n(CCCN3CCCCC3)c2c1,Ki,[1]; read-out: Ki,1.7 nM
CC(C)CCN(CCC(C)C)C(=O)c1ccc2nc(Nc3ccc(F)cc3)n(CCCN3CCCCC3)c2c1,Ki,[1]; read-out: Ki,8.3 nM
CC(C)CCN(CCC(C)C)C(=O)c1ccc2nc(NCc3ccccc3)n(CCCN3CCCCC3)c2c1,Ki,[1]; read-out: Ki,18 nM
CC(=O)c1ccc(Nc2nc3ccc(C(=O)N(CCC(C)C)CCC(C)C)cc3n2CCCCN)cc1,Ki,[1]; read-out: Ki,130 nM
CC(=O)c1ccc(Nc2nc3ccc(C(=O)N(CCC(C)C)CCC(C)C)cc3n2CCCN2CCCCC2)cc1,Ki,[2],400 nM
same,Ki,[1]; read-out: Ki,2 nM
same,half-life,[8],5 h
same,Activity,[3],inactive
same,Ki,[4],2200 nM
same,Ki,[5],5200 nM
same,Kb,[6],77 nM
same,Kp,[9],2.9
CC(C)CCN(CCC(C)C)C(=O)c1ccc2nc(-c3cc4ccccc4s3)n(CCCN3CCCCC3)c2c1,Ki,[1]; read-out: Ki,2.9 nM
CC(=O)NCCNc1nc2ccc(C(=O)N(CCC(C)C)CCC(C)C)cc2n1CCCN1CCCCC1,Ki,[1]; read-out: Ki,31 nM
CC(=O)c1ccc(Nc2nc3ccc(C(=O)N(CC(C)C)CC(C)C)cc3n2CCCN)cc1,Ki,[1]; read-out: Ki,770 nM
CC(=O)c1ccc(-c2nc3ccc(C(=O)N(CCC(C)C)CCC(C)C)cc3n2CCCN2CCCCC2)cc1,Ki,[1]; read-out: Ki,20 nM
CC(=O)c1ccc(Nc2nc3ccc(C(=O)N(CCC(C)C)CCC(C)C)cc3n2CCCN2CCCC2)cc1,Ki,[1]; read-out: Ki,4.9 nM
COCCNc1nc2ccc(C(=O)N(CCC(C)C)CCC(C)C)cc2n1CCCN1CCCCC1,Ki,[1]; read-out: Ki,78 nM
CC(C)CCN(CCC(C)C)C(=O)c1ccc2nc(-c3cn(C)c4ccccc34)n(CCCN3CCCCC3)c2c1,Ki,[1]; read-out: Ki,3.2 nM
